The term Dmax denotes the largest share of the target that was removed. In general, DC50 refers to the concentration giving 50% degradation. One may read the IC50 as the concentration that inhibits the measured activity by half.

Molecules are shown by their SMILES.

This note sets out measurements from article PMC11393732 (RSC Medicinal Chemistry, 2024).

The target of series [1] is T1, KDM3B (Homo sapiens, UniProt Q7LBC6). Description: Western blot KDM3B degradation in HCP-1 cells. The class given is cell-based. For orientation: In western blotting, separated proteins are transferred to a membrane and probed.
T1 sequence (Q7LBC6 whole entry): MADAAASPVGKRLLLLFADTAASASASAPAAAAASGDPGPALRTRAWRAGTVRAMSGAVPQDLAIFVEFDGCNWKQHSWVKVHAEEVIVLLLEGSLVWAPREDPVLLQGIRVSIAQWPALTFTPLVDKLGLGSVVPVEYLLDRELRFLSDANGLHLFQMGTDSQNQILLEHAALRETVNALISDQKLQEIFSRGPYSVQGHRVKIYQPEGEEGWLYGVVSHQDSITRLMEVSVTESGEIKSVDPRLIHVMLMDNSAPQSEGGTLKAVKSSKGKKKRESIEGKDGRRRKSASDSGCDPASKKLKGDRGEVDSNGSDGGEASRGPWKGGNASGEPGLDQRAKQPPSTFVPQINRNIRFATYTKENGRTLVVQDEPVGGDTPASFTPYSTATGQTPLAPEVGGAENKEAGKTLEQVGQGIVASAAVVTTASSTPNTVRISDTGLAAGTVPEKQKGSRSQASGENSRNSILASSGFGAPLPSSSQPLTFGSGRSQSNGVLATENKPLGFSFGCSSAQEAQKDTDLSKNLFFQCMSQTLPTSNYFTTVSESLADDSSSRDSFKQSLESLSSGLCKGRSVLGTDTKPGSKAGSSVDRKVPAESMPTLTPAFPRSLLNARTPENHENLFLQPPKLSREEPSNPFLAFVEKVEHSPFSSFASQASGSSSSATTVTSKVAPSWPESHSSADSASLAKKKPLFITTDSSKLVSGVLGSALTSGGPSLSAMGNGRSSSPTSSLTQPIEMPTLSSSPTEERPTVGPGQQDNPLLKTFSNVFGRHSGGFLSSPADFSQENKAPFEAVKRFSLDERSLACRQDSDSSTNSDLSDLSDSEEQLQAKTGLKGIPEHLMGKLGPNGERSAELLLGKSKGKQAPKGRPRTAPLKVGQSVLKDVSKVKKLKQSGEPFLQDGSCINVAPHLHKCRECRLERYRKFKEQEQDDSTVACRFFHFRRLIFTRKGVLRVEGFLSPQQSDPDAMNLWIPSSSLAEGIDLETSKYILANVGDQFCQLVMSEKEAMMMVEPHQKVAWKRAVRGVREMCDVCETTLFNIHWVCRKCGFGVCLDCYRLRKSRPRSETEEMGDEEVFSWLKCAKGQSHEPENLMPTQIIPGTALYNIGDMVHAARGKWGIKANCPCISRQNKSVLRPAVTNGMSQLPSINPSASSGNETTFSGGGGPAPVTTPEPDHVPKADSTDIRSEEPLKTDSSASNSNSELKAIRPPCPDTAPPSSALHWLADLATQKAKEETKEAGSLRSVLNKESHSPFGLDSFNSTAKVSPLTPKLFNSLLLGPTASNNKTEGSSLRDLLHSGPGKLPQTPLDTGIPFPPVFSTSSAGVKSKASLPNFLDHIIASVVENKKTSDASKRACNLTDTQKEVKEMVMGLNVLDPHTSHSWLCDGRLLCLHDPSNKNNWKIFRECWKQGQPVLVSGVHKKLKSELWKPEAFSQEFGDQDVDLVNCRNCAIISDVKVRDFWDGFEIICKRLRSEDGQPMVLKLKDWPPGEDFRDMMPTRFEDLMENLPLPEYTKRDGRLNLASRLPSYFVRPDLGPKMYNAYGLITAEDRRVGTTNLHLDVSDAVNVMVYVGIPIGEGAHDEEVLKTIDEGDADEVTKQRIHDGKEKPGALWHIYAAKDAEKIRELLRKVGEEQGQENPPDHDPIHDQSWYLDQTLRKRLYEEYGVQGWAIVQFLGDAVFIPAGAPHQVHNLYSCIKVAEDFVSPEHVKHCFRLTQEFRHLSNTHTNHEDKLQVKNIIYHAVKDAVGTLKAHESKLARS
For series [2], the system named is KDM4 family proteins (KDM4A, KDM4B and KDM4C). The experiment in a line: Western blot KDM4 family proteins in SW480 cells. The class given is cell-based, human. The essentials: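 Lysates from compound-treated SW480 cells normalised for total protein and resolved by SDS-PAGE. Semi-dry transfer to PVDF, 1 h block in 5% milk. Overnight incubation at 4 °C with anti-KDM4A, -KDM4B or -KDM4C antibody in 1% milk, secondary 1 h at RT, TBST washes, α-tubulin as loading control.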

Series [3] concerns the target T1, KDM3B. Description: Western blot KDM3B degradation in SW480 cells. It counts as cell-based. The essentials:
(§1)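 SW480 cells exposed to test compound for 16 h, then total lysates protein-normalised and run on SDS-PAGE. Semi-dry transfer to PVDF, 1 h block in 5% milk. Primary antibody overnight at 4 °C in 1% milk, secondary 1 h at RT, TBST washes, α-tubulin as loading control. Rescue arms co-treated with MLN4924 (1 μM) or pomalidomide (100 μM). Test compound at 0.1 μM for the KDM3A blot and 1 μM for the KDM3B blot.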

In another series the target is hERG potassium channel (Homo sapiens, UniProt Q12809). Description: hERG automated patch-clamp assay. It counts as cell-based. The essentials: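 hERG-expressing CHO-K1 cells were plated at least 24 h beforehand and recorded by whole-cell patch clamp at about RT with 0.1% Pluronic F-68. Holding −80 mV; 500 ms step to −40 mV for leak subtraction; 500 ms step to +40 mV, then 100 ms ramp to −80 mV for tail current, every 8 s. Block = mean tail amplitude over the last 15 s with test compound ÷ control.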
Sequence of hERG potassium channel (Q12809 whole entry): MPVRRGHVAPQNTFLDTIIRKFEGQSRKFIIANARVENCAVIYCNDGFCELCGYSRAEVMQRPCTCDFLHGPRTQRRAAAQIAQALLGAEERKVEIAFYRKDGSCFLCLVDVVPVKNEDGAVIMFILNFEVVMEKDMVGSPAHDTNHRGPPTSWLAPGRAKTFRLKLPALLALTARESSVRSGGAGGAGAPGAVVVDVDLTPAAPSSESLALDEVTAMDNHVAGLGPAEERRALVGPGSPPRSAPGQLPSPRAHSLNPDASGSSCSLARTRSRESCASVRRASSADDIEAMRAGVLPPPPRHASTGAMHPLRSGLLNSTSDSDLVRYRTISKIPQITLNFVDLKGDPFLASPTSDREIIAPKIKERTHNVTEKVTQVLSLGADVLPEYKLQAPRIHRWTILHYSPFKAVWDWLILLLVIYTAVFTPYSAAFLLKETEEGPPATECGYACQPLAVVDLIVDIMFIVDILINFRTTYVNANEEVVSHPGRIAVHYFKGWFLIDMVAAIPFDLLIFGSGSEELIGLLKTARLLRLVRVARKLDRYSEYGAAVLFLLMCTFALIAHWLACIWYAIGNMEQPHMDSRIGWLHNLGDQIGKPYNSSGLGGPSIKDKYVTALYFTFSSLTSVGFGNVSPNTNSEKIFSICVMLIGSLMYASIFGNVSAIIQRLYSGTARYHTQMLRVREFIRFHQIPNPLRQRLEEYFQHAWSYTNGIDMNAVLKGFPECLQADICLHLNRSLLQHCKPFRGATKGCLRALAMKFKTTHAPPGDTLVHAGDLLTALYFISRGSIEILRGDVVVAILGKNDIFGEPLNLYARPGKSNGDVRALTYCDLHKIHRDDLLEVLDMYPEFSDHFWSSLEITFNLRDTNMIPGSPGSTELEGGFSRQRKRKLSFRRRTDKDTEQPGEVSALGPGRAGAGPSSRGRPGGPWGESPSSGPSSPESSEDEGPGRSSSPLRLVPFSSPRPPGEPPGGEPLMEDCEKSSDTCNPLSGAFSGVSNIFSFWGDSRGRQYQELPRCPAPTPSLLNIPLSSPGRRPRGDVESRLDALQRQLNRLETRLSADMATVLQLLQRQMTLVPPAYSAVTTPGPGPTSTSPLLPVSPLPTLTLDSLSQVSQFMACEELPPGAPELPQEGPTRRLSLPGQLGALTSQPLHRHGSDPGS
On the technique in general: hERG is a cardiac potassium channel; its block is linked to QT prolongation.

Series [4] has as its target T1, KDM3B. Description: IHC of HCP-1 xenograft tumors, KDM3B. The class given is in vivo, mice. As to conditions: HCP-1 xenograft tumor tissues.
Series [5] deals with 293T cells expressing a TCF-responsive luciferase reporter (293T-TCF-Luc). The experiment in a line: Wnt luciferase reporter assay. It counts as cell-based. As to conditions: Homo sapiens, HEK-293T, 16 h, read-out: IC50 (293T-TCF-Luc). The essentials: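 293T cells stably transduced with a lentiviral TCF/LEF–luciferase reporter and selected in puromycin ([…], 4 days). Seeded at 100 000 cells/well and dosed with test compound on attachment. Wnt signalling stimulated with 20 mM LiCl 4 h later. Lysates taken at 16 h; Bright-Glo luminescence normalised to total protein.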
(In a reporter assay the amount or activity of a reporter protein is the signal.)

A further series has as its target GSPT1 (Homo sapiens, UniProt P15170). Description: Western blot neo-substrate GSPT1 degradation in SW480 cells. As to conditions: 16 hours. It counts as cell-based.
Another series concerns CRL-1790 cells. The experiment in a line: CCK-8 based toxicity assay. It counts as cell-based, human. The essentials: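 Non-malignant human colon epithelial CRL-1790 cells grown in EMEM with 10% FBS and 1% pen–strep at 37 °C and 5% CO2. Seeded at 3 × 10^3 cells/well in 96-well plates, then exposed to test compound. Viability read by CCK-8 at 48 h as OD 450 nm. TD50 derived from the dose–response.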

A further series deals with HCP-1 cells. Description: Clonogenic assay HCP-1. It counts as cell-based, human. As to conditions: HCP-1, 2 weeks. The essentials: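 Cells kept in DMEM with 10% FBS and 1% pen–strep, seeded at 500 cells/well and dosed with test compound once attached. Medium refreshed every 3 days for 2 weeks. Colonies stained with 0.5% crystal violet and photographed. ED50 obtained by image analysis.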

The target of a further series is T2, KDM3A (Homo sapiens, UniProt Q9Y4C1).
T2 sequence (Q9Y4C1 1-1321): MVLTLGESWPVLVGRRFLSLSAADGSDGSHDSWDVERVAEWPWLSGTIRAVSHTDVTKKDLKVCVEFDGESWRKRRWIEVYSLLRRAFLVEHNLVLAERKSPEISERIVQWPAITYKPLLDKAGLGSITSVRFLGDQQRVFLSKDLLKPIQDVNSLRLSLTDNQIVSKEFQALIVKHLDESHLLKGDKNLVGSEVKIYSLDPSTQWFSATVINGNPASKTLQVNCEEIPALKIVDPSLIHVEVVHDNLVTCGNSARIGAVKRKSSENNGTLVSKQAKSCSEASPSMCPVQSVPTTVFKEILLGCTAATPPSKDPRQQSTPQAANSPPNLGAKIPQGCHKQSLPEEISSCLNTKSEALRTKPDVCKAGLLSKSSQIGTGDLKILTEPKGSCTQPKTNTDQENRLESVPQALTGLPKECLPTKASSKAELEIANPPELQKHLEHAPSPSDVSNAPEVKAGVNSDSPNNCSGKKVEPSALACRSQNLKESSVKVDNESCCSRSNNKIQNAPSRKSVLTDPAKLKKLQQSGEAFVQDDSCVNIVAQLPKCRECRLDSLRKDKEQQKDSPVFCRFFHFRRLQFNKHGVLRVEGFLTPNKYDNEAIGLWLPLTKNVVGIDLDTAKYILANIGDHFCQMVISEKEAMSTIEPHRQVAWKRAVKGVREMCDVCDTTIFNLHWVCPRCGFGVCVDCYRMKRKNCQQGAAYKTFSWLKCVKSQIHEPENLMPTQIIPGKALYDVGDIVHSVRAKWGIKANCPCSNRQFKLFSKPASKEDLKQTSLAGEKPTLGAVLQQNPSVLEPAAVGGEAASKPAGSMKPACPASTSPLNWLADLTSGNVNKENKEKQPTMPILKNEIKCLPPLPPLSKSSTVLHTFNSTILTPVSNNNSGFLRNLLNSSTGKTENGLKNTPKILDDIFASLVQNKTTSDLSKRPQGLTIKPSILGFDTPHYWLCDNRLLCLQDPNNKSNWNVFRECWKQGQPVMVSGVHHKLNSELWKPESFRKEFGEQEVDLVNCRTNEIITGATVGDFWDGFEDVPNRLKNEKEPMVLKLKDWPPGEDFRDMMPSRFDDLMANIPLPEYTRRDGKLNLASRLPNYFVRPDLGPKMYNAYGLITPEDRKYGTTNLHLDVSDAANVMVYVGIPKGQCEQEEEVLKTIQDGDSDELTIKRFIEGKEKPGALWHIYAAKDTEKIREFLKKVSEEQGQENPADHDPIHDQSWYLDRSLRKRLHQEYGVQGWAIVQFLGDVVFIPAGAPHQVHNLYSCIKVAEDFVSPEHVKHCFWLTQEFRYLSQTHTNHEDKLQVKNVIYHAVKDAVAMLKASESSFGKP
The experiment in a line: Western blot KDM3A degradation in SW480 cells. It counts as cell-based. The essentials: as §1

Sequence of GSPT1 (Q16531 whole entry): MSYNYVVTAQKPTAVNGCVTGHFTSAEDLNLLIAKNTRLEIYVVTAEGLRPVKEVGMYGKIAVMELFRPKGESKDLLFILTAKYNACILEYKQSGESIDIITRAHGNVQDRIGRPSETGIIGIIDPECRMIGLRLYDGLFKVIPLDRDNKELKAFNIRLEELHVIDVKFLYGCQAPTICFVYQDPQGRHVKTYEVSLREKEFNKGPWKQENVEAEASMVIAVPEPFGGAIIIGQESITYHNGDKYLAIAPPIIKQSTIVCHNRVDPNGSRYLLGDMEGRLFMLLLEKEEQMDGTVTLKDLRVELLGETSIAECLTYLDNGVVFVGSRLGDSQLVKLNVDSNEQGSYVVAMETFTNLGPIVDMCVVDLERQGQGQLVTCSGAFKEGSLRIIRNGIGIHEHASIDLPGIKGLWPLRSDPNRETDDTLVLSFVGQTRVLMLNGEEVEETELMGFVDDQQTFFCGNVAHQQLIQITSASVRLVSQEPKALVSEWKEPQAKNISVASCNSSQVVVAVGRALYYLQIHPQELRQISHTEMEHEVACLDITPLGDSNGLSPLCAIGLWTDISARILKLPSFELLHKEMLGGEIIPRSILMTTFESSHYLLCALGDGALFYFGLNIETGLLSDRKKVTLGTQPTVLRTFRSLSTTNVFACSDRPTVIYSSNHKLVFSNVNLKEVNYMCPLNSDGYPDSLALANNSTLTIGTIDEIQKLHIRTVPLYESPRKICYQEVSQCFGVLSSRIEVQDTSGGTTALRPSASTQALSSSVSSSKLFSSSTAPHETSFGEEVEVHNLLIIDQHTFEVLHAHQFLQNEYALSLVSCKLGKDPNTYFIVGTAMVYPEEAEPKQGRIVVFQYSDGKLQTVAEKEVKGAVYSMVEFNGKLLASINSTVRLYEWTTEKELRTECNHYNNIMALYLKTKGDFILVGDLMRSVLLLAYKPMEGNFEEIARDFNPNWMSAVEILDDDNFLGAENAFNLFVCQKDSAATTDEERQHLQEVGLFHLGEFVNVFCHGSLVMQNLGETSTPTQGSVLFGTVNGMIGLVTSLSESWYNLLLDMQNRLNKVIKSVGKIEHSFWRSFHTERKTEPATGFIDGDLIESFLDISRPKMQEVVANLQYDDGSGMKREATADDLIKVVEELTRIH
Sequence of GSPT1 (Q96SW2 whole entry, further chain): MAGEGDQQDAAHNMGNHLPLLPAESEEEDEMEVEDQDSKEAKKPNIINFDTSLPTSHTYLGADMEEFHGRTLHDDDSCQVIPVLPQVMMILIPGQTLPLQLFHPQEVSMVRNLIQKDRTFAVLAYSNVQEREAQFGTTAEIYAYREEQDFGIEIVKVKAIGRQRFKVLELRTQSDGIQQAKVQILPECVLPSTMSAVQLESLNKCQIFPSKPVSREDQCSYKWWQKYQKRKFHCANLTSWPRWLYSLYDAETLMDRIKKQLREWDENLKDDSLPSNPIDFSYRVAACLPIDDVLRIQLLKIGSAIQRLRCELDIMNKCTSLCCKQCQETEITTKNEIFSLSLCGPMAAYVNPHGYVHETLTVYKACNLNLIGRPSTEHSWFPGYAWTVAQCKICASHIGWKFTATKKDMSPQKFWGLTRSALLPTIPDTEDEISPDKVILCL
Sequence of GSPT1 (P15170 whole entry): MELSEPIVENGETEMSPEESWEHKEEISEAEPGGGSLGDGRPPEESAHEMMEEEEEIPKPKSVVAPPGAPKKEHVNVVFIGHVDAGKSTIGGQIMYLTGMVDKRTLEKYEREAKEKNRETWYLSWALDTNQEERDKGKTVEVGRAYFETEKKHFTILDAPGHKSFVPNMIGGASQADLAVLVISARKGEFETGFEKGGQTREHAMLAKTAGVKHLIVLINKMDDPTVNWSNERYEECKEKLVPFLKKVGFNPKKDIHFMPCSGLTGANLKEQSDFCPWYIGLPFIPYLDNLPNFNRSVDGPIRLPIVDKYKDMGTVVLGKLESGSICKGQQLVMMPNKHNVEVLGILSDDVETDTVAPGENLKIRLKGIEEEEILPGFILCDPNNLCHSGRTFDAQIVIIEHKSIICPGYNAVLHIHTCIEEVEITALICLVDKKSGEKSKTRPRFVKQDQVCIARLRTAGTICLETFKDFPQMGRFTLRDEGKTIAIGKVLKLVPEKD

As for `O=C1CCC(N2C(=O)c3cccc(NCCOCCOCCOCCOCCNC(=O)c4ccc(O)c5ncccc45)c3C2=O)C(=O)N1` (stereo not shown) [Compound 4, N-(14-((2-(2,6-Dioxopiperidin-3-yl)-1,3-dioxoisoindolin-4-yl)amino)-3,6,9,12-tetraoxatetradecyl)-8-hydroxyquinoline-5-carboxamide], the KDM3B degradation result at KDM3B [1] is “potently induce KDM3A and KDM3B degradation”. For the same compound, the “effect on KDM4 family proteins” value in [2] is “not dramatically affected”. Besides, the maximal degradation (Dmax) at KDM3B [3] (SW480, read-out: Dmax KDM3B) came to 88.5%; on KDM3A (SW480, read-out: Dmax KDM3A) it was 65.3%. The “KDM3B degradation with MLN4924 co-treatment” value at KDM3B [3] (SW480, MLN4924 1 μM, compound 4 1 μM) was “could be restored by MLN4924”. Further, the “KDM3B degradation with pomalidomide or IOX1 co-treatment” value at KDM3B [3] (SW480, pomalidomide 100 μM, compound 4 1 μM) is listed as “could also be suppressed by either pomalidomide or IOX1”. On KDM3B [3] (SW480 cells, 16 hours), the “KDM3B degradation (western blot)” value was “degrades both KDM3A and KDM3B at nanomolar concentrations”. The DC50 is 173 nM on KDM3B [3] (read-out: DC50 KDMB, SW480 cells, 16 hours) and 13.7 nM at KDM3A (read-out: DC50 KDM3A, SW480 cells, 16 hours). Moreover, the results for the half-inhibitory concentration (IC50) (against hERG potassium channel; in [5]) were more than 30000 nM and 8900 nM, respectively. Besides, the “KDM3B degradation in vivo (IHC)” value at KDM3B [4] was “confirmed the PROTAC-induced KDM3A and KDM3B degradation in vivo”. In addition, the GSPT1 degradation entry at GSPT1 is given as “did not induce”. The “cell growth of CRL-1790” value in the series with CRL-1790 cells (60 μM, two-day treatment) is “not dramatically affected”. Besides, the “TD50 CRL-1790” value with CRL-1790 cells (CCK8 assay, 48 h post drug treatment) was 285.4 µM. Moreover, in the series with HCP-1 cells, the colony formation entry was “potently inhibited the colony formation”. For the same compound, the “KDM3A degradation with MLN4924 co-treatment” value on KDM3A (SW480, MLN4924 1 μM, compound 4 0.1 μM) is listed as “could be restored by MLN4924”. In addition, the “KDM3A degradation with pomalidomide or IOX1 co-treatment” value at KDM3A (SW480, pomalidomide 100 μM, compound 4 0.1 μM) is listed as “could also be suppressed by either pomalidomide or IOX1”. The “KDM3A degradation (western blot)” value on KDM3A (SW480 cells, 16 hours) is “degrades both KDM3A and KDM3B at nanomolar concentrations”.
